Columns and labels:
[1] = target: T1, Autoinducer-2 kinase (Salmonella typhimurium (strain LT2 / SGSC1412 / ATCC 700720)) (UniProt Q8ZKQ6); assay: Inhibition of Salmonella typhimurium LsrK expressed in Escherichia coli MET1158 at 200 uM using (S)-DPD as substrate after 15 mins by Kinase Glo luminescence assay relative to control; details: Salmonella enterica subsp. enterica serovar Typhimurium
T1 sequence (whole entry): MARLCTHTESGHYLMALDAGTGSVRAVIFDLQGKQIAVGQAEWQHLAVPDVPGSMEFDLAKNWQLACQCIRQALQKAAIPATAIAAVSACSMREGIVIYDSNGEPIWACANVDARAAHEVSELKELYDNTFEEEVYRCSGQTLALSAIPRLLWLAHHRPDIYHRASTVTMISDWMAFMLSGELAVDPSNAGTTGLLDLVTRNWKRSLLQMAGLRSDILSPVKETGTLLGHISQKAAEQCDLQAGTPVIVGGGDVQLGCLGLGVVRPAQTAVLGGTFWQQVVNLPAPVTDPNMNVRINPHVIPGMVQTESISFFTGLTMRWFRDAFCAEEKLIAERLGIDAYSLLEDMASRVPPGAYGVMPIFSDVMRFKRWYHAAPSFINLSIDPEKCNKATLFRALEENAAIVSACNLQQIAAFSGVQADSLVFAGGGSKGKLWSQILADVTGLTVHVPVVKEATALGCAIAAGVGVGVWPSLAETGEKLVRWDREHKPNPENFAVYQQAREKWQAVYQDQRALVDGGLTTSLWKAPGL
Procedure, shortened: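 Compound at 200 µM in triplicate with 300 nM LsrK, 300 µM (S)-DPD and 100 µM ATP in 25 mM triethanolamine pH 7.4, 200 µM MgCl2, 0.1 mg/mL BSA; 15 min incubation, then Kinase Glo reagent; luminescence read after 30 min; percent inhibition.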

Autoinducer-2 kinase = target: T2, Autoinducer-2 kinase (Salmonella typhimurium (strain LT2 / SGSC1412 / ATCC 700720), UniProt Q8ZKQ6); assay: Inhibition of Salmonella typhimurium LsrK expressed in Escherichia coli MET1158 using (S)-DPD as substrate after 15 mins by Kinase Glo luminescence assay; set-up: species or system Salmonella enterica subsp. enterica serovar Typhimurium
T2 sequence (Q8ZKQ6 whole entry): T1 sequence (whole entry)
Procedure, shortened: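 Dose-response at 6 concentrations (25–500 µM); 300 nM LsrK, 300 µM (S)-DPD, 100 µM ATP in 25 mM triethanolamine pH 7.4, 200 µM MgCl2, 0.1 mg/mL BSA plus Triton X-100; 15 min, Kinase Glo readout after 30 min; IC50 by four-parameter logistic fit; mean ±SD of two independent experiments (n = 4).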

[2] = target: Glycerol kinase (Escherichia coli (strain K12)) (UniProt P0A6F3); assay: Inhibition of Escherichia coli K12 glycerokinase at 25 to 500 uM using glycerol as substrate after 15 mins by Kinase Glo luminescence assay; details: Escherichia coli K-12
Glycerol kinase (Escherichia coli (strain K12)), sequence (P0A6F3 whole entry): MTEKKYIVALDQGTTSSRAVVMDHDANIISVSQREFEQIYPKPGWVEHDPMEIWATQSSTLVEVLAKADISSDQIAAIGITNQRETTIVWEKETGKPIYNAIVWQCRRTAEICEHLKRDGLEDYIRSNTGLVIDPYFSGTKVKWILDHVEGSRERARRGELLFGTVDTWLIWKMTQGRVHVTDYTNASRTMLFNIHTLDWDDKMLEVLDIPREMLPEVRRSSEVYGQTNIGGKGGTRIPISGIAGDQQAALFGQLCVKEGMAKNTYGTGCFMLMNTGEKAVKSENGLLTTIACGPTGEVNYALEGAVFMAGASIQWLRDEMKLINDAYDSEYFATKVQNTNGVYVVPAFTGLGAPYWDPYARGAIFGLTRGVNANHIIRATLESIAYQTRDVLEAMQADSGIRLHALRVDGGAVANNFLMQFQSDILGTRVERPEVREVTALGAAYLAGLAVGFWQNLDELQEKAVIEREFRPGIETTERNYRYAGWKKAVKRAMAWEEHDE
Procedure, shortened: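 E. coli glycerokinase 0.3 U/mL with 300 µM glycerol, then 100 µM ATP; run as the LsrK protocol (triethanolamine pH 7.4 buffer, 15 min incubation, Kinase Glo luminescence read after 30 min).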

Structure (SMILES)	inhibition [1]	IC50 (Autoinducer-2 kinase)	inhibition [2]
CCCc1nc(-c2cccs2)cc(C(O)CO)n1 (stereo not given)	47.8%		
Cc1nc2cnc(C(O)CO)cc2s1 (stereo not given)	0.1%		
OCC(O)c1cc2ccsc2cn1 (stereo not given)	0.17%		
OCC(O)c1cc(C2CC2)n[nH]1 (stereo not given)	0%		
Cn1nc(-c2ccccc2)cc1C1COC2(CCCCC2)O1 (stereo not given)	78%	119 µM	
Cn1nc(C2CC2)cc1C(O)CO (stereo not given)	0%		
CC(C)c1cc(C2COC3(CCCCC3)O2)[nH]n1 (stereo not given)	7.14%		
c1ccc(-c2cc(C3COC4(CCCCC4)O3)n(C3CC3)n2)cc1 (stereo not given)	0%		
c1ccc(-c2cc(C3COC4(CCCCC4)O3)n(-c3ccccc3)n2)cc1 (stereo not given)	0%		
CN(C)c1ccc(-c2cc(C3COC4(CCCCC4)O3)n(C)n2)cc1 (stereo not given)	0.19%		
Cn1nc(-c2ccccc2)cc1C1COC2(CCCC2)O1 (stereo not given)	5.56%		
CC(C)n1nc(-c2ccccc2)cc1C1COC2(CCCCC2)O1 (stereo not given)	0%		
Cn1nc(-c2ccccc2)cc1C1COC2(CCOCC2)O1 (stereo not given)	31.1%		
OCC(O)c1cc(-c2ccco2)n[nH]1 (stereo not given)	0%		
Cn1nc(-c2cc(F)cc(Cl)c2)cc1C1COC2(CCCCC2)O1 (stereo not given)	4.42%		
Cc1nc(-c2ccccc2)cc(C(O)CO)n1 (stereo not given)	0.22%		
Fc1cccc(-c2nc(-c3cccs3)cc(C3COC4(CCCCC4)O3)n2)c1 (stereo not given)	0.2%		
Cc1nc(C2CC2)cc(C2COC3(CCCCC3)O2)c1C(=O)O (stereo not given)	6.26%		
CC(C)c1cc(C2COC3(CCCCC3)O2)n(C)n1 (stereo not given)	0%		
Cn1nc(-c2cccnc2)cc1C1COC2(CCCCC2)O1 (stereo not given)	4.92%		
Cn1nc(-c2ccco2)cc1C1COC2(CCCCC2)O1 (stereo not given)	51.6%	284 µM	Dose-dependent effect
CC(=O)N1CCC2(CC1)OCC(c1cc(-c3ccccc3)nn1C)O2 (stereo not given)	2.07%		
Cn1nc(-c2cccc(C#N)c2)cc1C1COC2(CCCCC2)O1 (stereo not given)	0%		
Cn1nc(C2CCCC2)cc1C(O)CO (stereo not given)	0%		
Fc1cccc2cnc(C3COC4(CCCCC4)O3)cc12 (stereo not given)	1.76%		
OCC(O)c1cc(C2CC2)nc(-c2ccccc2)n1 (stereo not given)	21.6%		
Cn1nc(-c2ccccc2)cc1C1COC2(CCCCCC2)O1 (stereo not given)	0%		

Structure (SMILES)	inhibition [1]	IC50 (Autoinducer-2 kinase)	inhibition [2]
Cc1nc(C2CC2)cc(C(O)CO)c1C(=O)O (stereo not given)	1.33%		
Cn1nc(-c2cc3ccccc3[nH]2)cc1C1COC2(CCCCC2)O1 (stereo not given)	4.38%		
OCC(O)c1cc(-c2ccccc2)n[nH]1 (stereo not given)	0%		
OCC(O)c1cc(C23CC4CC(CC(C4)C2)C3)n[nH]1 (stereo not given)	0%		
CC(C)c1cc(C(O)CO)[nH]n1 (stereo not given)	0%		
Cn1nc(-c2ccon2)cc1C1COC2(CCCCC2)O1 (stereo not given)	9.83%		
Cc1cccc(-c2cc(C3COC4(CCCCC4)O3)n(C)n2)c1 (stereo not given)	1.07%		
c1ccc(-c2nc(C3CC3)cc(C3COC4(CCCCC4)O3)n2)cc1 (stereo not given)	0.76%		
Oc1ccc2cc(C3COC4(CCCCC4)O3)ncc2c1 (stereo not given)	28.6%		
OCC(O)c1cc(C2CC2)nc(-c2ccccn2)n1 (stereo not given)	2.94%		
c1ccc(-c2cc(C3COC4(CCCCC4)O3)n(C3CCCC3)n2)cc1 (stereo not given)	0%		
CCOC(=O)c1c(C2COC3(CCCCC3)O2)cc(C2CC2)nc1C (stereo not given)	0.36%		
CCOC(=O)c1c(C2COC3(CCCCC3)O2)cc(-c2ccccc2)nc1C (stereo not given)	0.1%		
c1c(C2CCCC2)n[nH]c1C1COC2(CCCCC2)O1 (stereo not given)	0%		
c1ccc(-c2cc(C3COC4(CCCCC4)O3)[nH]n2)cc1 (stereo not given)	53.6%	475 µM	
Cc1ccc2cnc(C3COC4(CCCCC4)O3)cc2c1 (stereo not given)	1.66%		
c1ccc(-c2nc(C3CC3)cc(C3COC4(CCCCC4)O3)n2)nc1 (stereo not given)	21.2%		
Cn1nc(-c2cccs2)cc1C1COC2(CCCCC2)O1 (stereo not given)	0%		
c1coc(-c2cc(C3COC4(CCCCC4)O3)[nH]n2)c1 (stereo not given)	43.5%	384 µM	Dose-dependent effect
OCC(O)c1cc2ccc(O)cc2cn1 (stereo not given)	1.67%		
Cn1nc(C2CCCC2)cc1C1COC2(CCCCC2)O1 (stereo not given)	0%		
Cc1nc(-c2ccccc2)cc(C2COC3(CCCCC3)O2)c1C(=O)O (stereo not given)	0%		
OCC(O)c1cc2c(F)cccc2cn1 (stereo not given)	0.65%		
c1cc2cc(C3COC4(CCCCC4)O3)ncc2o1 (stereo not given)	5.75%		
Cc1nc2cc(C3COC4(CCCCC4)O3)ncc2s1 (stereo not given)	6.32%		
OCC(O)c1cc2ccccc2cn1 (stereo not given)	0.48%		
Cn1nc(C2CC2)cc1C1COC2(CCCCC2)O1 (stereo not given)	0%		

Structure (SMILES)	inhibition [1]	IC50 (Autoinducer-2 kinase)	inhibition [2]
OCC(O)c1cc(-c2ccccc2)nc(C2CC2)n1 (stereo not given)	24.5%		
Cn1nc(C23CC4CC(CC(C4)C2)C3)cc1C(O)CO (stereo not given)	0%		
Cc1cc(-c2ccccc2)nn1C	2.01%		
c1cc2cc(C3COC4(CCCCC4)O3)ncc2s1 (stereo not given)	11.1%		
Cn1nc(-c2ccco2)cc1C(O)CO (stereo not given)	0%		
c1ccc2cc(C3COC4(CCCCC4)O3)ncc2c1 (stereo not given)	14.9%		
Cn1nc(-c2cccs2)cc1C(O)CO (stereo not given)	0%		
c1c(C2CC2)n[nH]c1C1COC2(CCCCC2)O1 (stereo not given)	1.47%		
OCC(O)c1cc(-c2cccs2)n[nH]1 (stereo not given)	0%		
Cc1nc(-c2ccccc2)cc(C(O)CO)c1C(=O)O (stereo not given)	0.81%		
Cc1ccc2cnc(C(O)CO)cc2c1 (stereo not given)	0.4%		
c1c(C23CC4CC(CC(C4)C2)C3)n[nH]c1C1COC2(CCCCC2)O1 (stereo not given)	0%		
OCC(O)c1cc(C2CCCC2)n[nH]1 (stereo not given)	0%		
Cn1nc(-c2ccccc2)cc1C(O)CO (stereo not given)	0%		
CCn1nc(-c2ccccc2)cc1C1COC2(CCCCC2)O1 (stereo not given)	0%		
OCC(O)c1cc2ccoc2cn1 (stereo not given)	2.07%		
CC(C)c1cc(C(O)CO)n(C)n1 (stereo not given)	0%		
OCC(O)c1cc(-c2cccs2)nc(-c2cccc(F)c2)n1 (stereo not given)	19.8%		
N#CCCn1nc(-c2ccccc2)cc1C1COC2(CCCCC2)O1 (stereo not given)	0%		
Cc1nc(-c2ccccc2)cc(C2COC3(CCCCC3)O2)n1 (stereo not given)	9.41%		
Cn1nc(C2CCCCC2)cc1C1COC2(CCCCC2)O1 (stereo not given)	1.51%		
CCCc1nc(-c2cccs2)cc(C2COC3(CCCCC3)O2)n1 (stereo not given)	0.96%		
Cn1nc(C23CC4CC(CC(C4)C2)C3)cc1C1COC2(CCCCC2)O1 (stereo not given)	0%		
c1csc(-c2cc(C3COC4(CCCCC4)O3)[nH]n2)c1 (stereo not given)	26.5%		
c1ccc(-c2cc(C3COC4(CCCCC4)O3)nc(C3CC3)n2)cc1 (stereo not given)	15.2%		

Source: ChEMBL document CHEMBL4400549, “DPD-Inspired Discovery of Novel LsrK Kinase Inhibitors: An Opportunity To Fight Antimicrobial Resistance” (J Med Chem, 2019)
